According to ChEMBL document CHEMBL3352688, “Synthesis and anti-inflammatory and pro-resolving activities of 22-OH-PD1, a monohydroxylated metabolite of protectin D1” (2014):
Calls of active or inactive are those of the source. The calls are words filed in the database; no cut-off is given here.

Columns and labels:
Mus musculus [1] = experiment: Anti-inflammatory activity in FVB mouse with zymosan-induced sterile peritonitis assessed as reduction in TXB2 in peritoneal inflammatory exudates at 10 ng, ip dosed 10 mins before zymosan challenge by LC-MS/MS based targeted lipid mediator metabololipidomics; type: functional
Outline: (§1)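 Male FVB mice, 6–8 weeks old, received 10 ng i.p. in saline with 0.1% EtOH as vehicle, then zymosan 1 mg/mouse i.p. 10 min later. Peritoneal lavage was taken at 4 h in PBS without Ca/Mg. Eicosanoids were measured by LC/MS-MS after solid-phase extraction, identified with at least six diagnostic ions and quantified against linear calibration curves. Mean ± SEM, n = 4 mice per group.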

[2] = Inhibition of IL8-induced chemotaxis of human primary PMN at 0.01 to 100 nM pre-incubated for 15 mins followed by IL8 stimulation by PrestoBlue fluorescence assay
Mus musculus [3] = experiment: Anti-inflammatory activity in FVB mouse with zymosan-induced sterile peritonitis assessed as reduction in PGD2 in peritoneal inflammatory exudates at 10 ng, ip dosed 10 mins before zymosan challenge by LC-MS/MS based targeted lipid mediator metabololipidomics; type: functional; outline: as §1
[4] = Inhibition of LTB4-induced chemotaxis of human primary PMN at 0.01 to 100 nM pre-incubated for 15 mins followed by LTB4 stimulation by PrestoBlue fluorescence assay
Homo sapiens [5] = species: Homo sapiens; experiment: Inhibition of LTB4-induced cell adhesion to fibronectin in human primary PMN at 0.1 to 10 nM pre-incubated for 10 mins followed by LTB4 stimulation by flow cytometry; type: functional; conditions: in the assay text read “flow chamber assay with microscopy” for “flow cytometry”
Outline: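 Purified human PMN were pretreated 10 min at room temperature, then stimulated with 10 nM LTB4 for 10 min at room temperature. Cells at 1 × 10^6/mL were perfused over fibronectin-coated chambers at 0.5 mL/min for 5 min. Adherent cells were counted in six random fields by imaging. Three independent experiments; paired t test versus vehicle.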

Mus musculus [6] = experiment: Anti-inflammatory activity in FVB mouse with zymosan-induced sterile peritonitis assessed as reduction in PGF2alpha in peritoneal inflammatory exudates at 10 ng, ip dosed 10 mins before zymosan challenge by LC-MS/MS based targeted lipid mediator metabololipidomics; type: functional; outline: as §1
Mus musculus [7] = experiment: Anti-inflammatory activity in FVB mouse with zymosan-induced sterile peritonitis assessed as reduction in PMN infiltration in peritoneal inflammatory exudates at 10 ng, ip measured at 4 hrs dosed 10 mins before zymosan challenge by light microscopy and flow cytometry; type: functional
Outline: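 Male FVB mice, 6–8 weeks old, were dosed i.p. with 10 ng in saline with 0.1% EtOH, then zymosan 1 mg/mouse i.p. 10 min later. Peritoneal lavage was collected at 4 h in PBS without Ca/Mg. Leukocytes were enumerated by light microscopy and flow cytometry. Mean ± SEM, n = 4 mice per treatment.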

Homo sapiens [8] = species: Homo sapiens; experiment: Inhibition of IL8-induced chemotaxis of human primary PMN at 0.01 to 100 nM pre-incubated for 15 mins followed by IL8 stimulation by PrestoBlue fluorescence assay
Homo sapiens [9] = species: Homo sapiens; experiment: Inhibition of LTB4-induced chemotaxis of human primary PMN at 0.01 to 100 nM pre-incubated for 15 mins followed by LTB4 stimulation by PrestoBlue fluorescence assay

| Structure (SMILES) | inhibition (INH) (Mus musculus [1]) [%] | inhibition (INH) [2] [%] | inhibition (INH) (Mus musculus [3]) [%] | inhibition (INH) [4] [%] | inhibition (Homo sapiens [5]) | inhibition (INH) (Mus musculus [6]) [%] | inhibition (INH) (Mus musculus [7]) [%] | inhibition (Mus musculus [1]) | inhibition (Homo sapiens [8]) | inhibition (Mus musculus [3]) | inhibition (Homo sapiens [9]) | inhibition (Mus musculus [6]) |
| --- | --- | --- | --- | --- | --- | --- | --- | --- | --- | --- | --- | --- |
| O=C(O)CC/C=C\C/C=C\C[C@@H](O)/C=C/C=C/C=C\[C@@H](O)C/C=C\CCO | 48 | 23 | 27 | 19 | Active | 43 | 43 |  |  |  |  |  |
| CC/C=C\C[C@H](O)\C=C/C=C/C=C/[C@H](O)C/C=C\C/C=C\CCC(=O)O |  |  |  |  | Active |  | 54 | Active | Active | Active | Active | Active |
